Tests used:
[1] = target: Sodium-dependent serotonin transporter (Rattus norvegicus, UniProt P31652); assay: In vitro for its binding affinity for serotonin transporter RB5-HT-T in rat cortical membranes; type: cell membranes
Outline: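 Serotonin transporter affinity (RB5-HT-T). Compound tested at six concentrations in triplicate. Ki calculated from IC50 by Cheng–Prusoff and given as the mean of 2–3 experiments.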

[2] = target: T1, 5-hydroxytryptamine receptor 1A (Homo sapiens) (UniProt P08908); assay: Binding affinity for 5-hydroxytryptamine 1A receptor was determined by incubating human 5-hydroxytryptamine 1A receptor transfected CHO cells with [3H]8-OH-DPAT; type: cell-based; parameters: concentration or dose not given beside the values; details: concentration not given here
T1 sequence (whole entry): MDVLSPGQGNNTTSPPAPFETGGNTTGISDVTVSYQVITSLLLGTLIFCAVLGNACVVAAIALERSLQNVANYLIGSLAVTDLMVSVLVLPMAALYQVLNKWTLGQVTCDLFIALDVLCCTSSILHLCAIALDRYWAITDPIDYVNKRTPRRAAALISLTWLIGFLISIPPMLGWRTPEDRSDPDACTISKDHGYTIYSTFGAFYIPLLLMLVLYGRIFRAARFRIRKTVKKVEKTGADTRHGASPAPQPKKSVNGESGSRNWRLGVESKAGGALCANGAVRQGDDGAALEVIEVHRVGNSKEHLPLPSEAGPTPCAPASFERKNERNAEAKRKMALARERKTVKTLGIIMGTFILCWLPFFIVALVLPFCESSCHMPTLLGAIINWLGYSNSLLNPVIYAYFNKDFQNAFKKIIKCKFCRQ
Outline: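 Displacement of [3H]-8-OH-DPAT binding in CHO cells transfected with human 5-HT1A receptors. Test compound at six concentrations, triplicate wells per experiment. IC50 converted to Ki (Cheng–Prusoff) and reported as the mean of 2–3 independent experiments.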

[3] = target: Adrenergic receptor alpha-1 (Rattus norvegicus) (UniProt P15823+P23944+P43140); assay: In vitro inhibition of [3H]prazosin binding to rat Alpha-1 adrenergic receptors on cortical membranes at 1 uM.; type: cell membranes; details: Membrane
[4] = target: T2, Adrenergic receptor alpha-1 (Rattus norvegicus, UniProt P15823+P23944+P43140); assay: Binding affinity at Alpha-1 adrenergic receptors on rat cortical membranes by [3H]prazosin displacement.
T2 sequence (P15823 whole entry): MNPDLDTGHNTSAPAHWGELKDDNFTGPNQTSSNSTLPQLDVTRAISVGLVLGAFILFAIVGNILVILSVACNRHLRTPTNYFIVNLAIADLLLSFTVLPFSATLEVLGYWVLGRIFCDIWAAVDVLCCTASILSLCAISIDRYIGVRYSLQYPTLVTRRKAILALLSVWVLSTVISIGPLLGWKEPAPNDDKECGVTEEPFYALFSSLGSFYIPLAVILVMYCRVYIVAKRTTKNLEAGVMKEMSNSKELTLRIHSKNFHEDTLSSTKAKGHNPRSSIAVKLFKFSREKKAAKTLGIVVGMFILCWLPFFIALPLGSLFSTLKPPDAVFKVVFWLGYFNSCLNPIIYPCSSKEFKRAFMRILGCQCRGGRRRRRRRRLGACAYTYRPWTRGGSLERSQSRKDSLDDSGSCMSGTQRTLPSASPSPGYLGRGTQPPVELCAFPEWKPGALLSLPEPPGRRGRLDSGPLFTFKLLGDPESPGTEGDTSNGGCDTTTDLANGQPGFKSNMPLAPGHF
T2 sequence (P23944 whole entry): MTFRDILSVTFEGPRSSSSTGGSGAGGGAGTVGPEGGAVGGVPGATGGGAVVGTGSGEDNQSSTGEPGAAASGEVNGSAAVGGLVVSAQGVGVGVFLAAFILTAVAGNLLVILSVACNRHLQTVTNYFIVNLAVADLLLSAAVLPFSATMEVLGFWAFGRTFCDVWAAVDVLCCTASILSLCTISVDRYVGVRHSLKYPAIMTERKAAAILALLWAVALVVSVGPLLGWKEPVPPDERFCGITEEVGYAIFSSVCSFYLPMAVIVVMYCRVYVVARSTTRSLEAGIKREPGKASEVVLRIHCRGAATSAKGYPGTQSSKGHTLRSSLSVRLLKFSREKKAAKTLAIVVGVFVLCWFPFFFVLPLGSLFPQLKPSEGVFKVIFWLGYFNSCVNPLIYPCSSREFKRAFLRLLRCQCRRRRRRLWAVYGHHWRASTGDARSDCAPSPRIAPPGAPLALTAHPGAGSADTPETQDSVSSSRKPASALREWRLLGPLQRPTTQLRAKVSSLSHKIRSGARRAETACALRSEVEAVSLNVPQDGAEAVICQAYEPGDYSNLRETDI
T2 sequence (P43140 whole entry): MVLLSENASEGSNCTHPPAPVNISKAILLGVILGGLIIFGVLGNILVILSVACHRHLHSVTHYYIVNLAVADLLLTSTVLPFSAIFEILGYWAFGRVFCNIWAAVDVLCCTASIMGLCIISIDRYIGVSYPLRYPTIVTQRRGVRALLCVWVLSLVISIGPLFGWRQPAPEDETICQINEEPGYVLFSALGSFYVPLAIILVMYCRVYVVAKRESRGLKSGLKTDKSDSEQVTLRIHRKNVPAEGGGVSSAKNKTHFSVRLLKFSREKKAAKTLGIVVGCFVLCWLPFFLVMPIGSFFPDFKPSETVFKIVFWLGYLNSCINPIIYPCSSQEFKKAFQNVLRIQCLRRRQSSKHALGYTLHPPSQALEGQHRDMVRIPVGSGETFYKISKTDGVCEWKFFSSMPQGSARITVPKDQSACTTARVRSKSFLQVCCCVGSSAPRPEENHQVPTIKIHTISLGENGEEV
Outline: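 Rat cortical membranes incubated with [3H]-prazosin and test compound. Six concentrations per experiment, each run in triplicate; Ki derived from IC50 by the Cheng–Prusoff method and given as the mean of 2–3 experiments.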

Sodium-dependent serotonin transporter, sequence (P31652 whole entry): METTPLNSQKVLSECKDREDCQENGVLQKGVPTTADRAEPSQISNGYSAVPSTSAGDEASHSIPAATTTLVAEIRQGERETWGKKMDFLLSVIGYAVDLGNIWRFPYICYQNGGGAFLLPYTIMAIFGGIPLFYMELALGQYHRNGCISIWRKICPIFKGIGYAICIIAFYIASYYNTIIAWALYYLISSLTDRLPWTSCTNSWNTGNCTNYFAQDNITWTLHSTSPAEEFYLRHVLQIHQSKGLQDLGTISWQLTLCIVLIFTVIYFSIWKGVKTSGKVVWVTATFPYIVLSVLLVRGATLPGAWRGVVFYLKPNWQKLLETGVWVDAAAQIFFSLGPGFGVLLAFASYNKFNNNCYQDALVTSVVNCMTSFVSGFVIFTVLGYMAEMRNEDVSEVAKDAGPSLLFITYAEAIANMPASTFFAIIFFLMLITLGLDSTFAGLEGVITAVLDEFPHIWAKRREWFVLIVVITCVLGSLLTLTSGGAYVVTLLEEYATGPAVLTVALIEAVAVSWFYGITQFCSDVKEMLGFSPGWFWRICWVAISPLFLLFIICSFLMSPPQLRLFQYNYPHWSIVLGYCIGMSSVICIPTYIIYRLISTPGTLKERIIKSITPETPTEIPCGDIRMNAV

Structure (SMILES) | Ki [1] [nM] | inhibition [2] [%] | inhibition [3] [%] | Ki [4] [nM]
N#Cc1ccc2[nH]cc([C@H]3CC[C@H](NCc4ccccc4)CC3)c2c1 | 25 | 37 | 28 | 
N#Cc1ccc2[nH]cc(C3=CCC(NCc4ccccc4)CC3)c2c1 (configuration not stated) | 3.13 | 87 | 27 | 
COc1cccc2c1CCN([C@H]1CC[C@@H](c3c[nH]c4ccc(C#N)cc43)CC1)C2 | 0.61 | 7 |  | 
N#Cc1ccc2[nH]cc([C@H]3CC[C@H](NCCc4ccccc4)CC3)c2c1 | 1.98 | 0 | 56 | 
c1ccc(CN[C@H]2CC[C@H](c3c[nH]c4ccccc43)CC2)cc1 | 107 | 32 | 64 | 
COc1ccc2c(c1)CN([C@H]1CC[C@H](c3c[nH]c4ccc(C#N)cc43)CC1)CC2 | 12 | 48 |  | 113
N#Cc1ccc2[nH]cc(C3=CCC(N4CCCCC4)CC3)c2c1 (configuration not stated) | 178 | 0 | 10 | 
COc1ccc2c(c1)CCN(CCCc1c[nH]c3ccc(F)cc13)C2 |  |  |  | 58
Fc1ccc2[nH]cc([C@H]3CC[C@H](NCc4ccccc4)CC3)c2c1 | 16 | 11 | 8 | 
COc1ccc2c(c1)CN([C@H]1CC[C@@H](c3c[nH]c4ccc(C#N)cc43)CC1)CC2 | 0.8 | 26 | 11 | 
COc1cccc2c1CN([C@H]1CC[C@H](c3c[nH]c4ccc(C#N)cc43)CC1)CC2 | 7.5 | 46 |  | 
COc1ccc2c(c1)CCN([C@H]1CC[C@H](c3c[nH]c4ccc(C#N)cc43)CC1)C2 | 8 | 74 |  | 228
Fc1ccc2[nH]cc([C@H]3CC[C@@H](NCc4ccccc4)CC3)c2c1 | 21 | 3 | 9 | 
N#Cc1ccc2[nH]cc([C@H]3CC[C@@H](N4CCCCC4)CC3)c2c1 | 22 | 0 | 3 | 
COc1cccc2c1CCN([C@H]1CC[C@H](c3c[nH]c4ccc(C#N)cc43)CC1)C2 | 12 | 47 |  | 
N#Cc1ccc2[nH]cc([C@H]3CC[C@@H](NCc4ccccc4)CC3)c2c1 | 7.5 | 15 | 17 | 
N#Cc1ccc2[nH]cc([C@H]3CC[C@H](N4CCc5ccccc5C4)CC3)c2c1 | 10 | 10 |  | 88
COc1cccc2c1CN([C@H]1CC[C@@H](c3c[nH]c4ccc(C#N)cc43)CC1)CC2 | 1.01 | 14 |  | 
N#Cc1ccc2[nH]cc([C@H]3CC[C@@H](NCCc4ccccc4)CC3)c2c1 | 7.5 | 0 | 40 | 
COc1ccc2c(c1)CCN([C@H]1CC[C@@H](c3c[nH]c4ccc(C#N)cc43)CC1)C2 | 0.1 | 21 | 11 | 
Fc1ccc2[nH]cc(CCCN3CCc4ccccc4C3)c2c1 |  | 48 |  | 
N#Cc1ccc2[nH]cc([C@H]3CC[C@H](N4CCCCC4)CC3)c2c1 | 152 | 0 | 14 | 
N#Cc1ccc2[nH]cc(C3=CCC(NCCc4ccccc4)CC3)c2c1 (configuration not stated) | 1.54 | 41 | 32 | 
N#Cc1ccc2[nH]cc([C@H]3CC[C@@H](N4CCc5ccccc5C4)CC3)c2c1 | 1.23 | 0 |  | 337
c1ccc(CN[C@H]2CC[C@@H](c3c[nH]c4ccccc43)CC2)cc1 | 855 | 0 | 21 | 
